Source: ChEMBL document CHEMBL3259672, “Design, synthesis, and biological evaluation of O-2-modified indenoisoquinolines as dual topoisomerase I-tyrosyl-DNA phosphodiesterase I inhibitors” (J Med Chem, 2014)
Activity calls are given as the source filed them. No cut-off for these calls is given here.

Key:
[1] = target: Tyrosyl-DNA phosphodiesterase 1 (Homo sapiens, UniProt Q9NUW8); experiment: Inhibition of recombinant TDP1(unknown origin) using 5'-[32P]-single stranded N14Y DNA oligonucleotide after 15 mins by […]
In short: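 A 5′-32P-labeled single-stranded oligonucleotide with 3′ phosphotyrosine (N14Y) was incubated with 5 pM recombinant TDP1 for 15 min at room temperature. Loss of the N14P product band on the gel marks inhibition.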

[2] = target: T1, DNA topoisomerase 1 (Homo sapiens) (UniProt P11387); experiment: Inhibition of human recombinant topoisomerase 1-mediated 117 bp DNA cleavage by agarose gel electrophoresis; settings: in the assay text read “denaturing PAGE” for “agarose gel electrophoresis”
T1 sequence (whole entry): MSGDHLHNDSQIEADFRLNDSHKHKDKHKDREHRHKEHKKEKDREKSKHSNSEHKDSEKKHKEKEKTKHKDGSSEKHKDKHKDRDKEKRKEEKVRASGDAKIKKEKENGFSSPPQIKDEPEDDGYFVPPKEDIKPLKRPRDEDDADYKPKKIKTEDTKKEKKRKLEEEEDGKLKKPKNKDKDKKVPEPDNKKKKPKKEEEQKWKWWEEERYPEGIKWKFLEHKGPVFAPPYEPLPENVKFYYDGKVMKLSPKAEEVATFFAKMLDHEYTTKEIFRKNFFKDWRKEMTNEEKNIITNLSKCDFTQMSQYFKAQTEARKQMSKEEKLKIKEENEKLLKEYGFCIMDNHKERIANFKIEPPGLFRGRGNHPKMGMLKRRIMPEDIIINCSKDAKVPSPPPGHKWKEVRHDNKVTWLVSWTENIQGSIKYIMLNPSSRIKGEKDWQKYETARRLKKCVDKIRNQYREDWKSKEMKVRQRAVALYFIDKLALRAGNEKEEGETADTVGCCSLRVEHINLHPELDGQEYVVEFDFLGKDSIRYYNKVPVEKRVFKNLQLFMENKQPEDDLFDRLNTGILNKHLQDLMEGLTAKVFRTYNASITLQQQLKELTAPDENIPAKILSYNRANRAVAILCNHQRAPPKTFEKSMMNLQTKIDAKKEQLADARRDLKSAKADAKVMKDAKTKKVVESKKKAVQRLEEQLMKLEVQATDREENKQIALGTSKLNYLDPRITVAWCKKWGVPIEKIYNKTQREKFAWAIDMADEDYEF
In short: (§1)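 Human recombinant Top1 was purified from baculovirus. Compound was tested at 0.1, 1, 10 and 100 μM for 20 min at 25 °C. Reactions were stopped with SDS (0.5% final) and run on 20% denaturing PAGE with phosphoimager read-out. Activity was graded semiquantitatively.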

[3] = target: T1, DNA topoisomerase 1 (Homo sapiens); experiment: Inhibition of human recombinant topoisomerase 1-mediated 117 bp DNA cleavage at 0.1 to 100 uM by agarose gel electrophoresis; settings: in the assay text read “denaturing PAGE” for “agarose gel electrophoresis”; in short: as §1
HOP-62 = experiment: Growth inhibition of human HOP62 cells after 48 hrs by SRB assay; format: functional; settings: HOP-62, 48 h
In short: (§2)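 NCI60 screen. Cells were exposed to 100, 10, 1, 0.1 and 0.01 μM for 48 h, then stained with sulforhodamine B and read by optical density. Percent growth relative to control was plotted against log concentration. […] Where a standard error is given, values are the mean of two determinations.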

[4] = Growth inhibition of human UACC62 cells after 48 hrs by SRB assay; format: functional; settings: UACC-62, 48 h; in short: as §2
MCF7 = experiment: Growth inhibition of human MCF7 cells after 48 hrs by SRB assay; format: functional; settings: MCF7, 48 h; in short: as §2
[5] = Growth inhibition of human OVCAR3 cells after 48 hrs by SRB assay; format: functional; settings: OVCAR-3, 48 h; in short: as §2
[6] = Growth inhibition of human SF539 cells after 48 hrs by SRB assay; format: functional; settings: SF-539, 48 h; in short: as §2
HCT-116 = experiment: Growth inhibition of human HCT116 cells after 48 hrs by SRB assay; format: functional; settings: HCT-116, 48 h; in short: as §2
SN12C = experiment: Growth inhibition of human SN12C cells after 48 hrs by SRB assay; format: functional; in short: as §2
DU-145 = experiment: Growth inhibition of human DU145 cells after 48 hrs by SRB assay; format: functional; settings: DU-145, 48 h; in short: as §2

Sequence of Tyrosyl-DNA phosphodiesterase 1 (Q9NUW8 whole entry): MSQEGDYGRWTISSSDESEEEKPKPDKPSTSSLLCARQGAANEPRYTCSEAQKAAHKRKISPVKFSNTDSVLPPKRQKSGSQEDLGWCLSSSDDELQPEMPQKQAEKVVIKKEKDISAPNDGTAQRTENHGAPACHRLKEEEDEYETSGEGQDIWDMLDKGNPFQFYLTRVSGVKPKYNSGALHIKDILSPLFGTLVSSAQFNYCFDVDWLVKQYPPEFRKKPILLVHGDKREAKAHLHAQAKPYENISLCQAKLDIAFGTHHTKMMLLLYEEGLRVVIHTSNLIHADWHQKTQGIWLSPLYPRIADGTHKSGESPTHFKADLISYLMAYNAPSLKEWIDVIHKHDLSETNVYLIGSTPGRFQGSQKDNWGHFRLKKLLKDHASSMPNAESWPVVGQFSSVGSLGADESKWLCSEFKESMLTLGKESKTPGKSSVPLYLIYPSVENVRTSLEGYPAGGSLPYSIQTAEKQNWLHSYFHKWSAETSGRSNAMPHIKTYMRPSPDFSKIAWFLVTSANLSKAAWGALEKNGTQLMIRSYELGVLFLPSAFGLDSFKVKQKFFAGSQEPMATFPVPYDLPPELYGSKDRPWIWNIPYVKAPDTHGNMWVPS

IC50 [1]	inhibition [2]	inhibition [3]	inhibition [1]	GI50 (MCF7)	GI50 (HCT-116)	GI50 (DU-145)	Structure (SMILES)	GI50 (HOP-62)	GI50 [4]	GI50 [5]	GI50 [6]	GI50 (SN12C)
		Active	Dose-dependent effect				COc1cc2c(=O)n(CCCN3CCOCC3)c3c(c2cc1OCCCN(C)C)C(=O)c1cc2c(cc1-3)OCO2					
		Active	Dose-dependent effect				CCNCCCOc1cc2c3c(n(CCCN4CCOCC4)c(=O)c2cc1OC)-c1cc2c(cc1C3=O)OCO2					
> 111000 nM	inactive			< 10 nM		< 10 nM	C=CCOc1cc2c3c(n(CCCN4CCOCC4)c(=O)c2cc1OC)-c1cc2c(cc1C3=O)OCO2	< 10 nM	< 10 nM	300 nM	10 nM	< 10 nM
	inactive					300 nM	COc1cc2c(=O)n(CCCN3CCOCC3)c3c(c2cc1OCCCN)C(=O)c1cc2c(cc1-3)OCO2	300 nM	300 nM	400 nM	200 nM	300 nM
	Active			100 nM	390 nM	300 nM	COc1cc2c(=O)n(CCCN3CCOCC3)c3c(c2cc1O)C(=O)c1cc2c(cc1-3)OCO2	300 nM	300 nM	900 nM	300 nM	200 nM
		Active		100 nM		40 nM	COc1cc2c(=O)n(CCCN3CCOCC3)c3c(c2cc1OCCCN1CCCC1)C(=O)c1cc2c(cc1-3)OCO2		300 nM	1200 nM	200 nM	
> 111000 nM	Active			400 nM	1100 nM	900 nM	COC(=O)COc1cc2c3c(n(CCCN4CCOCC4)c(=O)c2cc1OC)-c1cc2c(cc1C3=O)OCO2	100 nM	1000 nM	5800 nM	100 nM	800 nM

The remaining lines, values behind:

Structure (SMILES)	IC50 [1]	inhibition [2]	inhibition [3]	inhibition [1]	GI50 (MCF7)	GI50 (HCT-116)	GI50 (DU-145)	GI50 (HOP-62)	GI50 [4]	GI50 [5]	GI50 [6]	GI50 (SN12C)
COc1cc2c(=O)n(CCCN3CCOCC3)c3c(c2cc1OCC(=O)NN)C(O)c1cc2c(cc1-3)OCO2 (configuration not stated)	> 111000 nM	inactive										
COc1cc2c(=O)n(CCCN3CCOCC3)c3c(c2cc1OCCCN1CCN(C)CC1)C(=O)c1cc2c(cc1-3)OCO2	> 111000 nM		Active	Dose-dependent effect								
COc1cc2c(=O)n(CCCN3CCOCC3)c3c(c2cc1OCCCN1CCCCC1)C(=O)c1cc2c(cc1-3)OCO2			Active	Dose-dependent effect	40 nM	1100 nM	200 nM	300 nM	9600 nM	5400 nM	30 nM	400 nM
COc1cc2c3c(n(C)c(=O)c2cc1OC)-c1cc2c(cc1C3=O)OCO2						35000 nM	37000 nM	1300 nM	4200 nM	73000 nM		68000 nM
COc1cc2c3c(n(CCCNCCO)c(=O)c2cc1OC)-c1cc2c(cc1C3=O)OCO2 [LMP-744]											40 nM	
COc1cc2c(=O)n(CCCN3CCOCC3)c3c(c2cc1OCCCN1CCOCC1)C(=O)c1cc2c(cc1-3)OCO2	> 111000 nM	Active			20 nM	100 nM	20 nM	30 nM	200 nM	700 nM	100 nM	100 nM
